These results are taken from ChEMBL document CHEMBL1240431, “Design, synthesis and anti-ulcerogenic effect of some of furo-salicylic acid derivatives on acetic acid-induced ulcerative colitis” (Eur J Med Chem, 2010).

The subject of one series is Candida albicans. Kind of series: Antifungal activity agaisnt Candida albicans ATCC 10231 by agar diffusion method. On the technique in general: A growth-free zone around the sample is the usual read-out of agar diffusion tests.
The subject of series [1] is Rattus norvegicus. The series is described as follows: Antiulcerogenic activity against acetic acid-induced ulcerative colitis in albino rat assessed as ulcer index at 12.5 mmol/kg, po. Format: functional. The method, boiled down: (§1)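 Male albino rats (190–200 g, n = 5 per group) received drug in DMSO by orogastric cannula daily for 5 days, with the last dose 2 h before colitis. After a 36 h fast and under ether, 4% acetic acid (5 ml/kg) was instilled 8 cm intrarectally. At 24 h, the distal 8 cm colon was scored for wet weight/length, ulcer area (1 mm² grid count), and ulcer index (lesion score 0–4 plus area).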

Series [2] can be described thus: Toxicity in po dosed albino rat. Conditions: in vivo. Format: organism-based.
For the next series, the system named is Staphylococcus aureus. Kind of series: Antibacterial activity agaisnt Staphylococcus aureus MTCC 3160 by agar diffusion method. Format: functional. The method, boiled down:
(§2)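 Mueller Hinton agar (pH 7.4) was seeded with 24-h cultures adjusted to 0.5 McFarland. Compounds were prepared as 10 mg/ml stocks in DMF and added to 6 mm wells. DMF served as the negative control. Plates were incubated at 35 °C for 24 h, and the diameter of the growth inhibition zone was read in mm with a caliper.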

A further series has as its system Bacillus subtilis. The series is described as follows: Antibacterial activity agaisnt Bacillus subtilis MTCC 1456 by agar diffusion method. The series is classed as functional. The method, boiled down: as §2
Another series concerns Escherichia coli. The series is described as follows: Antibacterial activity agaisnt Escherichia coli MTCC 8739 by agar diffusion method. Format: functional. The method, boiled down:
as §2

Series [3] deals with Rattus norvegicus. Kind of series: Antiulcerogenic activity against acetic acid-induced ulcerative colitis in albino rat assessed as ulcer area at 12.5 mmol/kg, po. The series is classed as functional. Summed up:
as §1

In series [4] the test system is Rattus norvegicus. The series is described as follows: Antiulcerogenic activity against acetic acid-induced ulcerative colitis in albino rat assessed as ratio of wet weight and length at 12.5 mmol/kg, po. The series is classed as functional. The method, boiled down:
as §1

Regarding `COc1c(C(=O)O)c(O)cc2occc12`, in the series on Candida albicans, the “diameter of the inhibition zone (DIZ)” value was 8 mm.
For orientation: LD50 means the dose expected to kill half of the subjects tested. Take `COc1c(C(=O)O)c(O)c(N)c2occc12`: in the series on Rattus norvegicus [1], the Activity was 5.5 no unit. This molecule gave a median lethal dose (LD50) in series [2] of 396 mg/kg. In addition, the “diameter of the inhibition zone (DIZ)” value in the series with Staphylococcus aureus is recorded as 8 mm; in the series on Bacillus subtilis, 8 mm; in the series with Escherichia coli, 10 mm; with Candida albicans it was 8 mm. Also, in the series with Rattus norvegicus [3], the ulcer area amounted to 3.3 cm2. In the series on Rattus norvegicus [4], the Ratio came to 90.
For the molecule `COc1c(C(=O)O)c(O)c(S(=O)(=O)Cl)c2occc12`, the Activity in the series with Rattus norvegicus [1] came to 8.1 no unit. The 50% lethal dose (LD50) in series [2] stood at 390 mg/kg. Further, the “diameter of the inhibition zone (DIZ)” value is 8 mm with Staphylococcus aureus, 8 mm in the series with Bacillus subtilis, 8 mm in the series on Escherichia coli and 20 mm with Candida albicans. Further, in the series with Rattus norvegicus [3], the ulcer area was found to be 4.7 cm2. Moreover, the Ratio with Rattus norvegicus [4] was 112.
Turning to `COc1c(C(=O)O)c(O)c(S(N)(=O)=O)c2occc12`, in the series on Rattus norvegicus [1], the Activity was 7.4 no unit. The molecule further displayed an LD50 in series [2] of 400 mg/kg. Also, the “diameter of the inhibition zone (DIZ)” value in the series on Staphylococcus aureus is 8 mm; in the series with Bacillus subtilis, 8 mm; with Escherichia coli, 8 mm; in the series with Candida albicans, 14 mm. Also, in the series on Rattus norvegicus [3], the ulcer area amounted to 4.4 cm2. Besides, the Ratio in the series on Rattus norvegicus [4] is 103.4.
With `COc1c(C(=O)O)c(O)c(/N=N/c2ccccc2)c2occc12`, the Activity in the series on Rattus norvegicus [1] is 4.8 no unit. The same molecule showed a 50% lethal dose (LD50) in series [2] of 410 mg/kg. In addition, the “diameter of the inhibition zone (DIZ)” value in the series with Staphylococcus aureus worked out at 8 mm; in the series on Bacillus subtilis it was 10 mm; with Escherichia coli, 10 mm; with Candida albicans, 18 mm. Moreover, the ulcer area with Rattus norvegicus [3] is 2.6 cm2. In addition, the Ratio in the series with Rattus norvegicus [4] was determined as 84.5.
With `COc1c(C(=O)O)c(O)c(/N=N/c2ccc(S(=O)(=O)Nc3ccccn3)cc2)c2occc12`, the Activity in the series on Rattus norvegicus [1] was found to be 6.7 no unit. The molecule also came in with a 50% lethal dose (LD50) in series [2] of 410 mg/kg. In addition, the “diameter of the inhibition zone (DIZ)” value came to 10 mm with Staphylococcus aureus, 12 mm in the series on Bacillus subtilis, 12 mm with Escherichia coli and 22 mm in the series on Candida albicans. Moreover, in the series on Rattus norvegicus [3], the ulcer area came to 3.9 cm2. Further, the Ratio with Rattus norvegicus [4] was determined as 95.2.
On to `COc1c(C(=O)O)c(O)c(NS(=O)(=O)c2ccccc2)c2occc12`, for which the Activity with Rattus norvegicus [1] was determined as 7.4 no unit. This molecule had an LD50 in series [2] of 400 mg/kg. Also, the “diameter of the inhibition zone (DIZ)” value in the series on Bacillus subtilis and in the series on Candida albicans was 10 mm throughout. In the series on Rattus norvegicus [3], the ulcer area was determined as 4.4 cm2. The Ratio in the series with Rattus norvegicus [4] stood at 99.1.
With `COc1c(C(=O)O)c(O)c(NS(=O)(=O)c2ccc(C)cc2)c2occc12`, in the series on Rattus norvegicus [1], the Activity is 7.6 no unit. This molecule returned an LD50 in series [2] of 400 mg/kg. Also, the “diameter of the inhibition zone (DIZ)” value in the series with Bacillus subtilis is given as 10 mm; with Candida albicans it was 15 mm. For the same molecule, in the series on Rattus norvegicus [3], the ulcer area worked out at 4.3 cm2. Further, the Ratio in the series on Rattus norvegicus [4] is reported as 98.6.
`COc1c(C(=O)O)c(O)c(NS(=O)(=O)c2ccc(Cl)cc2)c2occc12`: the Activity in the series on Rattus norvegicus [1] worked out at 4.6 no unit. The median lethal dose (LD50) in series [2] stood at 390 mg/kg. The “diameter of the inhibition zone (DIZ)” value in the series with Bacillus subtilis is listed as 12 mm; with Candida albicans, 8 mm. Also, the ulcer area in the series on Rattus norvegicus [3] was determined as 2.6 cm2. Besides, the Ratio in the series on Rattus norvegicus [4] was determined as 86.4.
As to `COc1c(C(=O)O)c(O)c(S(=O)(=O)Nc2ccccc2)c2occc12`, the Activity in the series with Rattus norvegicus [1] stood at 8.5 no unit. Moreover, in series [2], the 50% lethal dose (LD50) amounted to 396 mg/kg. Also, the “diameter of the inhibition zone (DIZ)” value with Bacillus subtilis came to 12 mm; in the series on Candida albicans it was 15 mm. Also, in the series with Rattus norvegicus [3], the ulcer area worked out at 5.1 cm2. Further, in the series with Rattus norvegicus [4], the Ratio was found to be 119.9.
Turning to `COc1c(C(=O)O)c(O)c(S(=O)(=O)Nc2ccc(C)cc2)c2occc12`, the Activity in the series on Rattus norvegicus [1] was 8.1 no unit. The same molecule came in with an LD50 in series [2] of 396 mg/kg. In addition, the “diameter of the inhibition zone (DIZ)” value in the series on Staphylococcus aureus is 8 mm; in the series with Escherichia coli, 12 mm; in the series on Candida albicans, 10 mm. The ulcer area in the series on Rattus norvegicus [3] was 4.7 cm2. For the same molecule, the Ratio with Rattus norvegicus [4] worked out at 111.
Turning to `COc1c(C(=O)O)c(O)c(S(=O)(=O)Nc2ccc(Cl)cc2)c2occc12`, in the series on Rattus norvegicus [1], the Activity worked out at 8.2 no unit. The LD50 in series [2] is 410 mg/kg. Besides, the “diameter of the inhibition zone (DIZ)” value in the series with Escherichia coli and with Candida albicans was 12 mm in each case. In the series with Rattus norvegicus [3], the ulcer area was 4.8 cm2. The Ratio in the series with Rattus norvegicus [4] is 112.
For the molecule `COc1c(C(=O)O)c(O)c(S(=O)(=O)Nc2ccc(Cl)cc2Cl)c2occc12`, the Activity in the series with Rattus norvegicus [1] stood at 8.2 no unit. Moreover, the LD50 in series [2] amounted to 410 mg/kg. In the series with Rattus norvegicus [3], the ulcer area is 4.8 cm2. In addition, the Ratio in the series on Rattus norvegicus [4] is given as 110. In addition, the “diameter of the inhibition zone (DIZ)” value in the series on Candida albicans is 8 mm.
As for `COc1ccc(NS(=O)(=O)c2c(O)c(C(=O)O)c(OC)c3ccoc23)cc1`, in the series on Rattus norvegicus [1], the Activity turned out to be 8.7 no unit. The molecule also showed an LD50 in series [2] of 396 mg/kg. Moreover, the “diameter of the inhibition zone (DIZ)” value came to 10 mm with Bacillus subtilis and 8 mm in the series with Candida albicans. The ulcer area with Rattus norvegicus [3] is 5.1 cm2. Moreover, the Ratio with Rattus norvegicus [4] turned out to be 120.1.
In the case of `C[C@@H]1[C@H](O)[C@@H](C)/C=C/C=C/C=C/C=C/C=C/C=C/C=C/[C@H](O[C@@H]2O[C@H](C)[C@@H](O)[C@H](N)[C@@H]2O)C[C@@H]2O[C@](O)(C[C@@H](O)C[C@@H](O)[C@H](O)CC[C@@H](O)C[C@@H](O)CC(=O)O[C@H]1C)C[C@H](O)[C@H]2C(=O)O` [AMPHOTERICIN B], the “diameter of the inhibition zone (DIZ)” value with Candida albicans amounted to 20 mm.
For `O=C(O)c1cc(/N=N/c2ccc(S(=O)(=O)Nc3ccccn3)cc2)ccc1O` [SULFASALAZINE], in the series on Rattus norvegicus [1], the Activity was 3.7 no unit. The “diameter of the inhibition zone (DIZ)” value with Staphylococcus aureus came to 30 mm; with Bacillus subtilis it was 25 mm; in the series with Escherichia coli it was 8 mm; with Candida albicans it was 7 mm. Also, in the series on Rattus norvegicus [3], the ulcer area was determined as 2.1 cm2. Moreover, in the series on Rattus norvegicus [4], the Ratio was determined as 79.
